Consider 57 compounds from PubChem BioAssay AID652000 (Sanford-Burnham Center for Chemical Genomics, 2013).

The campaign covered roughly 2,400 compounds. Fewer than 10 were called active. The list is a sample of the results. Values without a mark were called inactive.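 The calls were made as follows: active = activation of at least 50%; inactive = the rest.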

Sequence of G-protein coupled receptor 183 (Homo sapiens) (P32249 whole entry, looked up): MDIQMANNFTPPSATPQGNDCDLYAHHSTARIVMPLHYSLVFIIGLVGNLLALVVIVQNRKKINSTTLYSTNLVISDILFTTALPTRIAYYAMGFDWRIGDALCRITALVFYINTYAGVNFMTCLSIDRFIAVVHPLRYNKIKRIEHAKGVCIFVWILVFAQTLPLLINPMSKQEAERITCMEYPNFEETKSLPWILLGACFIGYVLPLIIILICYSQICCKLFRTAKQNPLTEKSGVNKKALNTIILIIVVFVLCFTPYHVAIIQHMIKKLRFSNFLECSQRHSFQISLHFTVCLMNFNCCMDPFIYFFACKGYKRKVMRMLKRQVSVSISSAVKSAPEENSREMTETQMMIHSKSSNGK

The target in this assay is G-protein coupled receptor 183 (Homo sapiens) (UniProt P32249). The experiment in a line: EBI2 receptor activation without oxysterol – cell-based, single concentration, agonist mode, luminescence, counter-screen for EBI2 antagonist project, confirmation (AID 652000). As to conditions: EBI2-expressing cells, 60 min, at 5 µM, hits give high values, 0% vehicle, 100% 7α,25-dihydroxycholesterol control. The method in brief:
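System: beta-arrestin recruitment reporter cells, agonist mode. Amount: 1500 cells in each well. Probe or stimulus: no added oxysterol for test compounds. Compound: single concentration, 2.5 nL of 10 mM stock. Timing: 37°C overnight seeding and 60-min compound, 25°C dark 60-min detection. Signal: luminescence. Benchmarks: 7alpha,25-OHC positive control.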
A general note: Counterscreens check selectivity or assay interference.
For the compound `COc1cccc(-c2cc(C(=O)N3CCN(c4ccccc4OC)CC3)no2)c1`, the activation is -0.66%. In the case of `COc1ccc(-c2cc(C3CCN(c4ncccc4[N+](=O)[O-])CC3)[nH]n2)cc1` it was -0.52%; in that of `FC(F)(F)Oc1ccccc1C(c1nnnn1C1CCCCC1)N1CCN(C/C=C/c2ccccc2)CC1` (configuration not stated), 2.25%; in that of `Cc1ccc(OCC(=O)N2CCN(C(=O)c3cccnc3)CC2)cc1`, 0.16%.

On to `CC1CCc2sc3nc(N4CCN(CCO)CC4)n4ncnc4c3c2C1` (configuration not stated), for which the activation is 1.12%.

`Cc1nc2ccc(C(=O)N3CCN(c4ccccc4)CC3)cc2s1`: the activation is -1.39%. As to `Cc1cs/c(=N\N=C\c2ccc(O)cc2)n1Cc1ccco1`, the activation was -0.2%.

As for `CCOc1ccc(CN(Cc2ccco2)S(=O)(=O)c2ccc(-n3cnnn3)c(OC)c2)cc1`, the activation is 0.3%. Then `Fc1ccccc1/C=N/Nc1cc(N2CCCCC2)ncn1`, with -1.29%.

Consider `CC(C)Cn1c(N2CCN(C(=O)/C=C/c3ccccc3)CC2)nc2ccccc21`, for which the activation was -1.2%. Then `COc1cccc(NC(=O)Cn2c3ccccc3c3nc4n(c(=O)c32)CCS4)c1`, with -1.89%.

Regarding `Cc1ccc(OCCNC(=O)CCNS(=O)(=O)c2ccc(Br)cc2)cc1`, the activation was -0.93%. In the case of `CCN(CC(=O)NCc1cccs1)C(=O)/C=C/c1ccc(C)cc1` it was 0.57%; in that of `Cc1cccc(N2CCN(C(=O)c3cc4c(=O)[nH]c5ccccc5c4n3C)CC2)c1C`, 2.57%.

Turning to `O=C(COc1ccc2c(c1)CCC2)N1CCN(c2ccc(F)cc2)CC1`, the activation is -1.43%.

Consider `O=C(COc1ccc(Cl)cc1)N1CCN(c2cccc(C(F)(F)F)c2)CC1`, for which the activation is 1.62%. For the compound `Cc1nc(-c2ccccc2)sc1C(=O)/C=C/c1ccccc1`, the activation was 1.39%.

With `N#Cc1ccc(C(c2nnnn2CCc2ccccc2)N2CCCCCC2)cc1` (configuration not stated), the activation is 0.07%. In the case of `COc1ccccc1N1CCN(C(=O)c2cc(=O)c3cc(C)ccc3o2)CC1` it was 0.39%. In the case of `O=C(c1cc2cc(F)ccc2[nH]1)N1CCN(c2ccc(F)cc2)CC1` it was 1.94%; in that of `COc1ccc(NC(=O)N2CCC(Cc3ccccc3)CC2)cc1`, -0.34%; in that of `Cc1ccc(-c2nn(-c3ccccc3)cc2/C=C/C(=O)Nc2cccc(S(N)(=O)=O)c2)cc1`, 1.07%. Then `Cc1cccc(NC(=O)CN2CCN(C(=O)C3CCN(C(=O)/C=C/c4ccccc4)CC3)CC2)c1C`, with -0.88%; and `Cc1ccc2oc(=O)c3cnn(CC(=O)N4CCCCCC4)c3c2c1`, with -0.61%; and `CC(=O)c1nn(-c2ccc(C)cc2)cc1C(=O)c1cccc(Br)c1`, with 1.07%. In the case of `COc1ccc([C@H]2CC(=O)C=C(c3ccc(C)cc3)C2)cc1`, the activation was 1.12%. In the case of `CCOc1ccc(C(C)=O)cc1COC(=O)c1cnc(Cl)c(Cl)c1` it was -0.57%; in that of `O=C(c1cc2ccccc2s1)N1CCN(c2ccccn2)CC1`, -1.48%; in that of `CCC1Nc2ncnc(N3CCN(c4ccccc4)CC3)c2N(Cc2ccc(Cl)cc2)C1=O` (configuration not stated), -4.52%. In the case of `CC1(Cc2ccccc2C#N)C(=O)Nc2ccc(-c3ccc4[nH]ccc4c3)cc21` (configuration not stated) it was -0.66%; in that of `O=C(c1cc2ccccc2o1)N1CCN(S(=O)(=O)c2ccc(Cl)s2)CC1`, 0.16%. As to `COc1ccc(Nc2cc(Sc3ccc(OC)cc3)ncn2)cc1`, the activation was -0.07%. Then `COc1ccc(-n2c(Cc3cccn3C)nnc2SCC(=O)Nc2cc(C)cc(C)c2)cc1`, with 0.66%. `COc1ccc([C@H]2CC(=O)C=C(/C=C/c3ccc(Cl)cc3)C2)cc1`: the activation is -0.43%.

As to `COc1ccccc1CCNC(=O)C1CCN(C(=O)/C=C/c2ccccc2)CC1`, the activation was -0.16%. In the case of `COc1ccc(C(c2nnnn2C2CCCC2)N2CCN(C/C=C/c3ccccc3)CC2)cc1` (configuration not stated) it was -0.25%. Then `CN1CCc2ccccc2C1Cc1ccccc1NC(=O)c1sc2ccccc2c1Cl` (configuration not stated), with -0.98%; and `Cc1ccc(-n2ncc3c(=O)n(-c4ccc(C)c(C)c4)c(-c4ccco4)nc32)cc1`, with -1.66%.

With `O=C(Nc1ccc(S(=O)(=O)N2CCCCC2)cc1)C1CC(=O)N(c2ccc(F)cc2)C1` (configuration not stated), the activation is 0.98%. Then `O=C(c1cc(=O)c2ccccc2o1)N1CCN(c2ccccc2)CC1`, with 2.48%; and `CCCC1CCC(=NNC(=S)NCCc2ccccc2)CC1` (configuration not stated), with -1.07%.

Take `Cc1cccc(N=C2NC(=O)/C(=C/c3cn(C)c4ccccc34)S2)c1`: the activation was -0.07%. Then `COc1ccc(-c2cc(NC=O)c3ncc(-c4cccc(C(=O)N(C)C)c4)n3c2)c(OC)c1`, with -1.02%; and `Cc1ccc(CSCCNC(=O)CN(c2ccc(F)cc2)S(C)(=O)=O)cc1`, with 0.84%; and `CC(C)N(Cc1ccccc1)C(=S)Nc1ccc(OC(F)F)cc1`, with 0.07%. In the case of `CC(C)Cc1ccc(-c2cc3nc(NCc4cccc(Cl)c4)ccn3n2)cc1` it was -1.2%; in that of `CCOC(=O)N1CCN(C(=O)CSc2ccc(Cl)cc2)CC1`, 2.07%; in that of `Cc1ccc(SCC(=O)N2CCN(c3ccc(F)cc3)CC2)cc1`, 4.12%. Then `CC(=O)/C(=N\Nc1ccc(Cl)cc1Cl)Sc1cccc2cccnc12`, with -1.34%. Regarding `O=C(NCc1ccc(Cl)cc1)c1cc(=O)nc2sc(-c3ccccc3)nn12`, the activation is -0.48%. On to `COc1ccc(OC)c(C(=O)c2coc3ccc(O)c(CN4CCOCC4)c23)c1`, for which the activation was 0.62%. Regarding `O=C(/C=C/c1cccc(C(F)(F)F)c1)N1CCN(c2ccccn2)CC1`, the activation is -0.93%. In the case of `Cc1cccc(OCC(O)CN2CCN(S(=O)(=O)c3ccc(C)cc3C)CC2)c1` (configuration not stated) it was -0.98%; in that of `COc1ccc(-c2cn(-c3ccc(OC)cc3)c(=S)[nH]2)cc1`, 1.66%.

Take `O=C(CSc1ccccc1)Nc1cc(Cl)ccc1Oc1ccccc1`: the activation is -1.48%. In the case of `CCC(C)(C)NC(=O)c1cc([N+](=O)[O-])ccc1N1CCCCC1` it was -1.43%; in that of `CCOC(=O)N1CCN(C(=O)COc2ccc(Br)cc2)CC1`, 1.84%.
